molecular target: Phosphatidylinositol 4,5-bisphosphate 3-kinase catalytic subunit gamma isoform (Homo sapiens, UniProt P48736); test: Inhibition of PI3Kgamma after 4 hrs
Method in brief: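 Recombinant PI3Kγ incubated 4 h at room temperature with or without compound at final concentrations of 3, 10, 30 and 50 μM.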

Sequence of Phosphatidylinositol 4,5-bisphosphate 3-kinase catalytic subunit gamma isoform (P48736 whole entry, canonical isoform): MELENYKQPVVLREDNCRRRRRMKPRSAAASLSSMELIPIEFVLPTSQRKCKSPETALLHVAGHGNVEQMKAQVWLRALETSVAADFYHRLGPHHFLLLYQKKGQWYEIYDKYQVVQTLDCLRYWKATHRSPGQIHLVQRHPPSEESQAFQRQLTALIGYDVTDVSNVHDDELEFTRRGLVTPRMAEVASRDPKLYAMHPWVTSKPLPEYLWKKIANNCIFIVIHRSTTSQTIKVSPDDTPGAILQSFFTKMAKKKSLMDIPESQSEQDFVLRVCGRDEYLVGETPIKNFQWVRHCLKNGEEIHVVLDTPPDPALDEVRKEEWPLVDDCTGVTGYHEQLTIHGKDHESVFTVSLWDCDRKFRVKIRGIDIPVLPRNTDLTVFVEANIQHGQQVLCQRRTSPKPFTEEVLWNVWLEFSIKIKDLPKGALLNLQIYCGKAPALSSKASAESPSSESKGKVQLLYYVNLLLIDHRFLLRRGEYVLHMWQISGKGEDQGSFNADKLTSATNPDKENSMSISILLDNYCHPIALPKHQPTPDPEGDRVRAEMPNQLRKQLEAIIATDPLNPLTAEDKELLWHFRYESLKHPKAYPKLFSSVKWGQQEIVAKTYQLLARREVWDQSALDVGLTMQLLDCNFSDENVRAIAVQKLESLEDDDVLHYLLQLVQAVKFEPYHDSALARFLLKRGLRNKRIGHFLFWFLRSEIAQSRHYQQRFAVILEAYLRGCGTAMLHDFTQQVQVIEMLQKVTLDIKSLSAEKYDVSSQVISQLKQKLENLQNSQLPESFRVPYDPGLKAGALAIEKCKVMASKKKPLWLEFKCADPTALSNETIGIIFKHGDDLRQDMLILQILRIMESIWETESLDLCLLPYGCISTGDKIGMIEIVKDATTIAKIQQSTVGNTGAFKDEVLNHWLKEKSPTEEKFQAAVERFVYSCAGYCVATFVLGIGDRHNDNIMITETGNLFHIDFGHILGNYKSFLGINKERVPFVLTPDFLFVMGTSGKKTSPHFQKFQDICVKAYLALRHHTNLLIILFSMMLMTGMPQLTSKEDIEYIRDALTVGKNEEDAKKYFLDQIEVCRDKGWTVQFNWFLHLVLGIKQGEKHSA

SMILES | IC50 [µM]
CC(=O)Oc1ccccc1C1OC(c2ccc3c(c2)OCCO3)=NN1C(C)=O (stereo unspecified) | 2.06
CC(=O)Oc1ccc(Cl)cc1C1OC(c2ccc3c(c2)OCCO3)=NN1C(C)=O (stereo unspecified) | 0.98
CC(=O)Oc1ccc(Br)cc1C1OC(c2ccc3c(c2)OCCO3)=NN1C(C)=O (stereo unspecified) | 1.31
CC(=O)Oc1c(Cl)cc(Cl)cc1C1OC(c2ccc3c(c2)OCCO3)=NN1C(C)=O (stereo unspecified) | 1.75
CC(=O)Oc1c(Br)cc(Br)cc1C1OC(c2ccc3c(c2)OCCO3)=NN1C(C)=O (stereo unspecified) | 1.98

tested on: T-cell; test: Selectivity index, ratio of CC50 for lymph node T cell to IC50 for lymph node T cell; assay type: functional

SMILES | Ratio CC50/IC50
C/C=C/C[C@@H](C)[C@@H](O)[C@H]1C(=O)N[C@@H](CC)C(=O)N(C)CC(=O)N(C)[C@@H](CC(C)C)C(=O)N[C@@H](C(C)C)C(=O)N(C)[C@@H](CC(C)C)C(=O)N[C@@H](C)C(=O)N[C@H](C)C(=O)N(C)[C@@H](CC(C)C)C(=O)N(C)[C@@H](CC(C)C)C(=O)N(C)[C@@H](C(C)C)C(=O)N1C [CYCLOSPORINE] | 196.86

— ChEMBL document CHEMBL1944540, “Synthesis, molecular docking and biological evaluation of 1,3,4-oxadiazole derivatives as potential immunosuppressive agents” (Bioorg Med Chem, 2012)
